Results taken from ChEMBL document CHEMBL4049389, “Design, synthesis and biological evaluation of aminobenzyloxyarylamide derivatives as selective κ opioid receptor antagonists” (Eur J Med Chem, 2017).
Calls of active or inactive are those of the source. The calls are words filed in the database; no cut-off is given here.

Key:
Mu-type opioid receptor [1] = molecular target: T1, Mu-type opioid receptor (Homo sapiens, UniProt P35372); assay: Displacement of [3H]DAMGO from recombinant human mu-opioid receptor expressed in CHO cell membranes at 1 X 10^-5 M after 60 mins by liquid scintillation counting method relative to control
T1 sequence (P35372 whole entry): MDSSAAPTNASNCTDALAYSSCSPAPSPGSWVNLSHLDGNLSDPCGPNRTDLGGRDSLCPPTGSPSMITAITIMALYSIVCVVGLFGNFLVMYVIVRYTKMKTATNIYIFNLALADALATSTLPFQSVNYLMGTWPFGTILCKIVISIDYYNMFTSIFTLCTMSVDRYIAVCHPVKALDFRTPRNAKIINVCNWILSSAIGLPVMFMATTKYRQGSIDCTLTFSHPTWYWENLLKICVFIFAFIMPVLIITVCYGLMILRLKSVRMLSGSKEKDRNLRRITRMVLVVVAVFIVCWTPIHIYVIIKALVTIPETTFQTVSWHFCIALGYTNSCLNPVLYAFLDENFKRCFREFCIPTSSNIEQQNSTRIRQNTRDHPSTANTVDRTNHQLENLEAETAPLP
How it was run: (§1)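 Single-concentration radioligand displacement in membranes from CHO (κ, μ) or HEK293 (δ) cells expressing human receptors. Radioligands were [3H]-U69,593, [3H]-DAMGO and [3H]-DPDPE, incubated in Tris-HCl at 25 °C for 60 min, filtered and counted by scintillation. Read-out was percent inhibition of specific binding; assays were done in duplicate.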

Mu-type opioid receptor [2] = molecular target: T1, Mu-type opioid receptor; assay: Displacement of [3H]DAMGO from recombinant human mu-opioid receptor expressed in CHO cell membranes at 1 X 10^-6 M after 60 mins by liquid scintillation counting method relative to control; how it was run: as §1
[3] = molecular target: T2, Kappa-type opioid receptor (Homo sapiens, UniProt P41145); assay: Displacement of [3H]U69593 from recombinant human kappa-opioid receptor expressed in CHO cell membranes at 1 X 10^-5 M after 60 mins by liquid scintillation counting method relative to control; how it was run: as §1
T2 sequence (P41145 whole entry): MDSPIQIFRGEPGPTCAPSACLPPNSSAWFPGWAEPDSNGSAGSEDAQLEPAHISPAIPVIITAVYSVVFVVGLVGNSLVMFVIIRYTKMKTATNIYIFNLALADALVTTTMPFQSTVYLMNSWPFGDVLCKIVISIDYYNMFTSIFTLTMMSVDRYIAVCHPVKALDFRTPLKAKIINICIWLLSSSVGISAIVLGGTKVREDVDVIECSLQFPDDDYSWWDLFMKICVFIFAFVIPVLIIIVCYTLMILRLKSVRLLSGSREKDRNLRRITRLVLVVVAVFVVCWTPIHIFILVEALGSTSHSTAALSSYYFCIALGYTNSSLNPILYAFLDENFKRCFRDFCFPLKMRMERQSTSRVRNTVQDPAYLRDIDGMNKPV

[4] = molecular target: T2, Kappa-type opioid receptor; assay: Displacement of [3H]U69593 from recombinant human kappa-opioid receptor expressed in CHO cell membranes at 1 X 10^-6 M after 60 mins by liquid scintillation counting method relative to control; how it was run: as §1
[5] = molecular target: T3, Delta-type opioid receptor (Homo sapiens, UniProt P41143); assay: Displacement of [3H]DPDPE from recombinant human delta-opioid receptor expressed in HEK293 cell membranes at 1 X 10^-5 M after 60 mins by liquid scintillation counting method relative to control; how it was run: as §1
T3 sequence (P41143 whole entry): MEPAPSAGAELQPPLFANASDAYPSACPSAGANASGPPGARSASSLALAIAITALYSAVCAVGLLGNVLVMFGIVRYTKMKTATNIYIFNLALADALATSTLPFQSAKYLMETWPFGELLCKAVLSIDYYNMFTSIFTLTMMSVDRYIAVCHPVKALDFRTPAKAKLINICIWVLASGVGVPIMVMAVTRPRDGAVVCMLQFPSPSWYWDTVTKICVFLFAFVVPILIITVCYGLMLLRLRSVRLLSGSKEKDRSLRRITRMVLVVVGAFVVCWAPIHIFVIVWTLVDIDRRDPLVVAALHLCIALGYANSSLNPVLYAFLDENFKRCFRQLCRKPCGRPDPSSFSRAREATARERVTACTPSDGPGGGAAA

[6] = molecular target: T3, Delta-type opioid receptor; assay: Displacement of [3H]DPDPE from recombinant human delta-opioid receptor expressed in HEK293 cell membranes at 1 X 10^-6 M after 60 mins by liquid scintillation counting method relative to control; how it was run: as §1
Mu-type opioid receptor [7] = molecular target: T1, Mu-type opioid receptor; assay: Displacement of [3H]DAMGO from recombinant human mu-opioid receptor expressed in CHO cell membranes after 60 mins by liquid scintillation counting method
[8] = molecular target: T2, Kappa-type opioid receptor; assay: Displacement of [3H]U69593 from recombinant human kappa-opioid receptor expressed in CHO cell membranes after 60 mins by liquid scintillation counting method
[9] = molecular target: T3, Delta-type opioid receptor; assay: Displacement of [3H]DPDPE from recombinant human delta-opioid receptor expressed in HEK293 cell membranes after 60 mins by liquid scintillation counting method
Homo sapiens [10] = species: Homo sapiens; assay: Selectivity ratio of Ki for displacement of [3H]DAMGO from recombinant human mu-opioid receptor expressed in CHO cell membranes to Ki for displacement of [3H]U69593 from recombinant human kappa-opioid receptor expressed in CHO cell membranes
Homo sapiens [11] = species: Homo sapiens; assay: Selectivity ratio of Ki for displacement of [3H]DPDPE from recombinant human delta-opioid receptor expressed in HEK293 cell membranes to Ki for displacement of [3H]U69593 from recombinant human kappa-opioid receptor expressed in CHO cell membranes
Mus musculus [12] = assay: Antidepressant-like activity in ICR mouse assessed as decrease in immobility time at 30 mg/kg, ip administered 30 mins prior to test measured for last 4 mins of 6 mins observation by forced swim test; assay type: functional, organism-based
How it was run: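 Male ICR mice (20–25 g), 10 per group, adapted ≥15 min before testing. Dosed i.p. with saline vehicle 30 min pretest. Each mouse was placed in a cylinder 10 cm wide with water 6 cm deep at 25 °C for 6 min. Immobility was scored over the last 4 min; mean ± SEM.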

Mu-type opioid receptor [13] = molecular target: T1, Mu-type opioid receptor; assay: Antagonist activity at recombinant human mu-opioid receptor expressed in CHO cell membranes assessed as inhibition of DAMGO-induced [35S]GTPgammaS binding after 4 hrs by microbeta scintillation counting method; assay type: functional
How it was run: (§2)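 Membranes from CHO cells (κ, μ) or HEK293 cells (δ) expressing human opioid receptors. Assay buffer was 20 mM HEPES pH 7.4, 5 mM MgCl2, 100 mM NaCl, 1 mM EDTA, 1 mM DTT with GDP. GTP-γ-35S was 0.5 nM final. Agonist at ~80% max stimulation: U69,593 300 nM (κ), DAMGO (μ), DPDPE 30 nM (δ). Read by WGA SPA, 11-point curves, four-parameter fit; mean ± SEM of ≥3 experiments.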

[14] = molecular target: T2, Kappa-type opioid receptor; assay: Antagonist activity at recombinant human kappa-opioid receptor expressed in CHO cell membranes assessed as inhibition of U69593-induced [35S]GTPgammaS binding after 4 hrs by microbeta scintillation counting method; assay type: functional; how it was run: as §2
[15] = molecular target: T3, Delta-type opioid receptor; assay: Antagonist activity at recombinant human delta-opioid receptor expressed in HEK293 cell membranes assessed as inhibition of DPDPE-induced [35S]GTPgammaS binding after 2 hrs by microbeta scintillation counting method; assay type: functional; how it was run: as §2
Homo sapiens [16] = species: Homo sapiens; assay: Selectivity ratio of IC50 for antagonist activity at recombinant human mu-opioid receptor expressed in CHO cell membranes assessed as inhibition of DAMGO-induced [35S]GTPgammaS binding to IC50 for antagonist activity at recombinant human kappa-opioid receptor expressed in CHO cell membranes assessed as inhibition of U69593-induced [35S]GTPgammaS binding; how it was run: as §2
Homo sapiens [17] = species: Homo sapiens; assay: Selectivity ratio of IC50 for antagonist activity at recombinant human delta-opioid receptor expressed in HEK293 cell membranes assessed as inhibition of DPDPE-induced [35S]GTPgammaS binding to IC50 for antagonist activity at recombinant human kappa-opioid receptor expressed in CHO cell membranes assessed as inhibition of U69593-induced [35S]GTPgammaS binding; how it was run: as §2
Mus musculus [18] = assay: Anxiolytic activity in ICR mouse assessed as increase in number of open arm entries at 30 mg/kg, ip administered 30 mins prior to test measured for 5 mins by elevated plus maze test; assay type: functional, organism-based
How it was run: (§3)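 Male ICR mice (18–22 g), 10 per group, adapted ≥1 h. Dosed i.p. with saline vehicle 30 min pretest. Maze elevated 50 cm; each mouse started on the central platform facing an open arm. Entries and time in open and closed arms were video-tracked over 5 min, expressed as OE/(CE+OE) and OT/(OT+CT); mean ± SEM.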

Mus musculus [19] = assay: Anxiolytic activity in ICR mouse assessed as increase in time spent on open arms at 30 mg/kg, ip administered 30 mins prior to test measured for 5 mins by elevated plus maze test; assay type: functional, organism-based; how it was run: as §3
[20] = Oral bioavailability in rat at 10 mg/kg by LC-MS/MS analysis; assay type: ADME, organism-based; settings: in vivo
[21] = Tmax in rat at 1 or 10 mg/kg, iv or po by LC-MS/MS analysis; assay type: ADME, organism-based; settings: in vivo
[22] = Half life in rat at 1 or 10 mg/kg, iv or po by LC-MS/MS analysis; assay type: ADME, organism-based; settings: in vivo

Row | Structure (SMILES) | inhibition (Mu-type opioid receptor [1]) [%] | inhibition (Mu-type opioid receptor [2]) [%] | inhibition [3] [%] | inhibition [4] [%] | inhibition [5] [%] | inhibition [6] [%] | Ki (Mu-type opioid receptor [7]) [nM] | Ki [8] [nM] | Ki [9] [nM] | Ratio Ki (Homo sapiens [10]) | Ratio Ki (Homo sapiens [11]) | further results
1 | Cc1cc(C)cc(C2CCCN2Cc2ccc(Oc3ccc(C(N)=O)cc3)c(F)c2)c1 (stereo unspecified) | 95.3 | 71 | 100 | 98.8 | 97.1 | 45.5 | 62.8 | 29.4 | 267 | 2.13 | 9 | Activity (Mus musculus [12]): Active
2 | NC(=O)c1ccc(Oc2ccc(CN3CCCC3c3cccc(F)c3)cc2)c2ccccc12 (stereo unspecified) | 0 | 0 | 57.9 | 27.7 | 4 | 2.3 |  |  |  |  |  | 
3 | COc1ccc(C2CCCN2Cc2ccc(Oc3ccc(C(N)=O)c4ccccc34)cc2)cc1 (stereo unspecified) | 15 | 0 | 80.5 | 46.5 | 9 | 0 | > 10000 | 4600 | > 10000 | > 2.2 | > 2.2 | 
4 | Cc1cc(C)cc(C2CCCN2Cc2ccc(Oc3ccc(C(N)=O)cc3F)c(Cl)c2)c1 (stereo unspecified) | 94.2 | 51.4 | 100 | 98.5 | 92.4 | 54.1 | 220 | 15.7 | 191 | 14 | 12.2 | IC50 (Mu-type opioid receptor [13]): 144 nM; IC50 [14]: 9.32 nM; IC50 [15]: 15.8 nM; Ratio IC50 (Homo sapiens [16]): 15.5; Ratio IC50 (Homo sapiens [17]): 1.7; Activity (Mus musculus [12]): Active; Activity (Mus musculus [18]): Active; Activity (Mus musculus [19]): Active
5 | NC(=O)c1ccc(Oc2ccc(CN3CCCC3c3ccc(F)cc3)cc2)c2ccccc12 (stereo unspecified) | 0 | 0 | 39 | 13.8 | 0 | 0 |  |  |  |  |  | 
6 | Cc1cc(C)cc(C2CCCN2Cc2ccc(Oc3ccc(C(N)=O)cc3F)cc2)c1 (racemic) | 93.6 | 56.1 | 100 | 97 | 87.2 | 45.5 | 90.9 | 11.9 | 91.5 | 7.6 | 7.6 | IC50 (Mu-type opioid receptor [13]): 22.6 nM; IC50 [14]: 6.68 nM; IC50 [15]: 95.5 nM; Ratio IC50 (Homo sapiens [16]): 3.4; Ratio IC50 (Homo sapiens [17]): 14.3; Activity (Mus musculus [12]): Active; Activity (Mus musculus [18]): Active; Activity (Mus musculus [19]): Active
7 | Cc1cc(C)cc(C2CCCN2Cc2ccc(Oc3ccc(C(N)=O)c4ccccc34)cc2)c1 (stereo unspecified) | 0 | 0 | 23.7 | 12.2 | 0 | 0 |  |  |  |  |  | 
8 | Cc1cc(C)cc(C2CCCN2Cc2ccc(Oc3ccc(C(N)=O)cc3F)c(F)c2)c1 (stereo unspecified) | 96.8 | 73.4 | 98.7 | 95.8 | 89.2 | 37.4 | 27.9 | 42.7 | 429 | 0.65 | 10.1 | 
9 | Cc1cc(C)cc([C@@H]2CCCN2Cc2ccc(Oc3ccc(C(N)=O)cc3F)cc2)c1 [ATICAPRANT] |  |  |  |  |  |  |  |  |  |  |  | bioavailability [20]: 25%; Tmax [21]: 1 to 2 h; half-life [22]: 2 to 4 h
10 | NC(=O)c1ccc(Oc2ccc(CN3CCCC3c3cccnc3)cc2)c2ccccc12 (stereo unspecified) | 52.2 | 11.3 | 12 | 5.1 | 0 | 0 |  |  |  |  |  | 
11 | NC(=O)c1ccc(Oc2ccc(CN3CCCC3c3cccc(Cl)c3)cc2)c2ccccc12 (stereo unspecified) | 0 | 0 | 64.1 | 31.4 | 0 | 0 |  |  |  |  |  | 
12 | Cc1cc(C)cc(C2CCCN2Cc2ccc(Oc3ccc(C(N)=O)cc3)c(Cl)c2)c1 (stereo unspecified) | 99.1 | 78.8 | 100 | 99.3 | 87.5 | 36.5 | 32.3 | 37.6 | 489 | 0.85 | 13 | 
13 | Cc1ccccc1C1CCCN1Cc1ccc(Oc2ccc(C(N)=O)c3ccccc23)cc1 (stereo unspecified) | 0 | 0 | 34 | 13.9 | 2.9 | 0 |  |  |  |  |  | 
14 | Cc1cccc(C2CCCN2Cc2ccc(Oc3ccc(C(N)=O)c4ccccc34)cc2)c1 (stereo unspecified) | 16.3 | 0 | 86.9 | 39.9 | 0 | 0 | > 10000 | 1740 | > 10000 | > 5.8 | > 5.8 | Activity (Mus musculus [12]): Active; Activity (Mus musculus [18]): Active; Activity (Mus musculus [19]): Active
